Test [1] concerns Tumor Cell line. Description: Drug molar concentration required to inhibit 50% of human tumor cell growth. Type of test: functional. A digest of the protocol: (§1)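 NCI panel of 54 human tumor lines from eight cancer types, mostly seeded at 20 000 cells/well. Cells were preincubated 24 h without drug, then exposed to five 10-fold dilutions for 48 h, fixed and stained with sulforhodamine B, and read spectrophotometrically. Versus control, GI50 (50% growth inhibition), TGI (0% growth) and LC50 (−50% growth) were calculated; mean graph midpoints average all lines.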

Test [2] has as its system KB. Description: Cytotoxicity against KB cells after a 3 day incubation. Type of test: functional, Homo sapiens. Particulars: read-out: ID50 (the source's name). The method in brief:
(§2)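 KB cells (parental ATCC line and resistant variants) exposed to drug at five concentrations […] for 3 days. ID50 is the concentration giving 50% reduction in cell number, derived from the degree of inhibition at the five concentrations.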

The subject of test [3] is Tumor Cell line. Description: Drug concentration required to inhibit total cell growth. It is filed as functional, Homo sapiens. The note with it: read-out: Log TGI (converted). The method in brief: as §1
The subject of test [4] is KB. Put plainly: Inhibitory dose value is the concentration which affords 50% reduction in the number of KB ATCC cells. Type of test: functional. Particulars: Homo sapiens, read-out: ID50 (the source's name). The method in brief:
as §2

The test system of test [5] is KB. Description: 50% reduction in the number of KB V20C resistant variant. It is filed as functional, Homo sapiens. The note with it: read-out: ID50 (the source's name). The method in brief: as §2
Test [6] deals with KB. Put plainly: 50% reduction in the number of KB 7D (topoisomerase II, aMDR) resistant variant. It is filed as functional, Homo sapiens. The note with it: read-out: ID50 (the source's name). A digest of the protocol: as §2
In test [7] the test system is Tumor Cell line. Put plainly: LC 50 is the concentration required to cause 50% cell death. The note with it: Homo sapiens, read-out: Log LC50 (the source's name) (converted). Type of test: functional. The method in brief:
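NCI in vitro panel of 54 human tumor cell lines from eight cancer types, mostly seeded at 20 000 cells/well and preincubated 24 h without drug. Five 10-fold dilutions were then added for a further 48 h. Cells were fixed in situ and stained with sulforhodamine B, and bound dye was read spectrophotometrically. LC50 (−50% growth versus control) was taken from five-point dose-response curves and reported as the log10 mean-graph midpoint across lines.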

Consider two compounds from ChEMBL document CHEMBL1127326, “Antitumor agents. 148. Synthesis and biological evaluation of novel 4 beta-amino derivatives of etoposide with better pharmacological profiles” (1994).

Compound `COc1cc([C@@H]2c3cc4c(cc3[C@@H](NC3CCN(Cc5ccccc5)CC3)[C@H]3COC(=O)[C@H]23)OCO4)cc(OC)c1O` gave a GI50 in the test with Tumor Cell line [1] of 0.174 µM. Moreover, the IC50 in the test with KB [2] worked out at 0.027 µM; with KB [4], 0.027 µM; with KB [5] it was 0.026 µM; in the test with KB [6], 0.05 µM. The total growth inhibition concentration (TGI) with Tumor Cell line [3] is 1.48 µM.
`COc1cc([C@@H]2c3cc4c(cc3[C@@H](NCCCN(C)C)[C@H]3COC(=O)[C@H]23)OCO4)cc(OC)c1O` showed a GI50 in the test with Tumor Cell line [1] of 0.331 µM. Besides, in the test with Tumor Cell line [3], the TGI is 2.19 µM. Besides, in the test on Tumor Cell line [7], the CC50 was 12.6 µM. Besides, the IC50 in the test on KB [6] (Homo sapiens, KB) stood at 0.66 µM.

For orientation: GI50 means the concentration at which growth is held to half of that of the control. The term TGI denotes the concentration giving total growth inhibition.
